In ChEMBL document CHEMBL1143542, “Structure-activity relationships of bivalent aminoglycosides and evaluation of their microbiological activities” (2005) one finds Activity data, which are given here for four molecules.

What all share (format): functional, organism-based
Test [1] has as its system Pseudomonas aeruginosa. The test is described as follows: Susceptibility testing against Pseudomonas aeruginosa PAE_NUH21; R=Resistant. The method, boiled down:
(§1)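 Disk diffusion susceptibility profiling of P. aeruginosa reference and clinical isolates against empirically used antipseudomonal antibiotics. Each isolate was categorised as susceptible, intermediate or resistant.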

The subject of test [2] is Pseudomonas aeruginosa. Description: Susceptibility testing against Pseudomonas aeruginosa PAE_NUH02; R=Resistant. The method in brief:
as §1

The test system of test [3] is Pseudomonas aeruginosa. The test is described as follows: Susceptibility testing against Pseudomonas aeruginosa PAE_NUH01; R=Resistant. The method in brief:
as §1

Test [4] deals with Pseudomonas aeruginosa. The test is described as follows: Susceptibility testing against Pseudomonas aeruginosa ATCC 27853; R=Resistant. The method, boiled down: as §1
For test [5], the system named is Pseudomonas aeruginosa. The test is described as follows: Susceptibility testing against Pseudomonas aeruginosa PAE_NUH05; R=Resistant. The method in brief: as §1
The subject of test [6] is Pseudomonas aeruginosa. The test is described as follows: Susceptibility testing against Pseudomonas aeruginosa PAE_NUH18; R=Resistant. The method in brief: as §1
Test [7] relates to Pseudomonas aeruginosa. Description: Susceptibility testing against Pseudomonas aeruginosa PAE_NUH24; R=Resistant. The method, boiled down:
as §1

The test system of test [8] is Pseudomonas aeruginosa. The test is described as follows: Susceptibility testing against Pseudomonas aeruginosa PAE_NUH17; S=Susceptible. The method in brief:
(§2)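 Disk diffusion susceptibility profiling against a panel of empirically used antipseudomonal antibiotics. Each strain was categorised as susceptible (S) or intermediate (I).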

The subject of test [9] is Pseudomonas aeruginosa. Description: Susceptibility testing against Pseudomonas aeruginosa PAE_NUH23; R=Resistant. The method, boiled down: as §1
The subject of test [10] is Pseudomonas aeruginosa. The test is described as follows: Susceptibility testing against Pseudomonas aeruginosa PAE_NUH04; R=Resistant. The method in brief:
as §1

Test [11] relates to Pseudomonas aeruginosa. Description: Susceptibility testing against Pseudomonas aeruginosa PAE_NUH20; S=Susceptible. The method in brief:
as §2

For test [12], the system named is Pseudomonas aeruginosa. The test is described as follows: Susceptibility testing against Pseudomonas aeruginosa PAE_NUH03; R=Resistant. The method, boiled down:
as §1

The test system of test [13] is Pseudomonas aeruginosa. Description: Susceptibility testing against Pseudomonas aeruginosa PAE_NUH22; R=Resistant. The method in brief: as §1
The test system of test [14] is Pseudomonas aeruginosa. Description: Susceptibility testing against Pseudomonas aeruginosa PAE_NUH19; R=Resistant. The method, boiled down:
as §1

Test [15] has as its system Pseudomonas aeruginosa. Description: Susceptibility testing against Pseudomonas aeruginosa PAE_NUH06; R=Resistant. The method in brief:
as §1

Test [16] has as its system Pseudomonas aeruginosa. The test is described as follows: Susceptibility testing against Pseudomonas aeruginosa PAE_NUH07; R=Resistant. The method in brief:
as §1

For test [17], the system named is Pseudomonas aeruginosa. The test is described as follows: Susceptibility testing against Pseudomonas aeruginosa PAE_NUH25; S=Susceptible. The method in brief: as §2
In test [18] the test system is Pseudomonas aeruginosa. The test is described as follows: Susceptibility testing against Pseudomonas aeruginosa PAE_NUH18; I=Intermediate. The method in brief:
as §1

For test [19], the system named is Pseudomonas aeruginosa. The test is described as follows: Susceptibility testing against Pseudomonas aeruginosa PAE_NUH24; I=Intermediate. The method, boiled down:
as §1

The subject of test [20] is Pseudomonas aeruginosa. Description: Susceptibility testing against Pseudomonas aeruginosa ATCC 27853; S=Susceptible. The method in brief:
as §2

Test [21] concerns Pseudomonas aeruginosa. Description: Susceptibility testing against Pseudomonas aeruginosa PAE_NUH19; S=Susceptible. The method, boiled down: as §2
In test [22] the test system is Pseudomonas aeruginosa. Description: Susceptibility testing against Pseudomonas aeruginosa PAE_NUH21; S=Susceptible. The method, boiled down:
as §2

Test [23] has as its system Pseudomonas aeruginosa. Description: Susceptibility testing against Pseudomonas aeruginosa PAE_NUH23; I=Intermediate. The method in brief:
as §1

The test system of test [24] is Pseudomonas aeruginosa. Description: Susceptibility testing against Pseudomonas aeruginosa PAE_NUH22; S=Susceptible. The method, boiled down:
as §2

For test [25], the system named is Pseudomonas aeruginosa. The test is described as follows: Susceptibility testing against Pseudomonas aeruginosa PAE_NUH23; S=Susceptible. The method in brief: as §2
Test [26] has as its system Pseudomonas aeruginosa. Description: Susceptibility testing against Pseudomonas aeruginosa PAE_NUH24; S=Susceptible. The method in brief: as §2
Test [27] relates to Pseudomonas aeruginosa. The test is described as follows: Susceptibility testing against Pseudomonas aeruginosa PAE_NUH07; S=Susceptible. The method in brief: as §2
Test [28] relates to Pseudomonas aeruginosa. The test is described as follows: Susceptibility testing against Pseudomonas aeruginosa PAE_NUH18; S=Susceptible. The method, boiled down: as §2
For test [29], the system named is Pseudomonas aeruginosa. The test is described as follows: Susceptibility testing against Pseudomonas aeruginosa PAE_NUH20; R=Resistant. The method in brief: as §1
Test [30] relates to Pseudomonas aeruginosa. Description: Susceptibility testing against Pseudomonas aeruginosa PAE_NUH25; R=Resistant. The method, boiled down: as §1

Turning to `COc1cc(Cc2cnc(N)nc2N)cc(OC)c1OC.Cc1cc(NS(=O)(=O)c2ccc(N)cc2)no1`, the Activity entry in the test with Pseudomonas aeruginosa [1], with Pseudomonas aeruginosa [2], with Pseudomonas aeruginosa [3], in the test with Pseudomonas aeruginosa [4], in the test with Pseudomonas aeruginosa [5] and in the test on Pseudomonas aeruginosa [6] was “Resistant” in each case. Besides, the Activity result is “Resistant” in the test on Pseudomonas aeruginosa [7]; “Susceptible” in the test on Pseudomonas aeruginosa [8]; “Resistant” in the test on Pseudomonas aeruginosa [9]; “Resistant” in the test with Pseudomonas aeruginosa [10]; “Susceptible” in the test on Pseudomonas aeruginosa [11]; “Resistant” in the test with Pseudomonas aeruginosa [12]. Besides, the Activity result with Pseudomonas aeruginosa [13] is on record as “Resistant”; with Pseudomonas aeruginosa [14] it was “Resistant”; with Pseudomonas aeruginosa [15], “Resistant”; in the test on Pseudomonas aeruginosa [16] it was “Resistant”; in the test on Pseudomonas aeruginosa [17] it was “Susceptible”.
Consider GENTAMICIN, for which the Activity entry with Pseudomonas aeruginosa [2] was “Resistant”; in the test on Pseudomonas aeruginosa [3], “Resistant”; in the test with Pseudomonas aeruginosa [18] it was “I”; in the test on Pseudomonas aeruginosa [5], “Resistant”; with Pseudomonas aeruginosa [19] it was “I”; with Pseudomonas aeruginosa [8], “Susceptible”. Also, the Activity entry with Pseudomonas aeruginosa [10] is reported as “Resistant”; with Pseudomonas aeruginosa [20], “Susceptible”; in the test with Pseudomonas aeruginosa [21], “Susceptible”; with Pseudomonas aeruginosa [11], “Susceptible”; with Pseudomonas aeruginosa [12], “Resistant”; in the test with Pseudomonas aeruginosa [22], “Susceptible”. For the same molecule, the Activity result in the test on Pseudomonas aeruginosa [15] was “Resistant”; with Pseudomonas aeruginosa [16], “Resistant”; in the test on Pseudomonas aeruginosa [17], “Susceptible”; in the test on Pseudomonas aeruginosa [23], “I”; with Pseudomonas aeruginosa [24] it was “Susceptible”.
Turning to `NCC[C@H](O)C(=O)N[C@@H]1C[C@H](N)[C@@H](O[C@H]2O[C@H](CN)[C@@H](O)[C@H](O)[C@H]2O)[C@H](O)[C@H]1O[C@H]1O[C@H](CO)[C@@H](O)[C@H](N)[C@H]1O`, the Activity result in the test on Pseudomonas aeruginosa [2] was “Resistant”; in the test with Pseudomonas aeruginosa [3], “Resistant”; with Pseudomonas aeruginosa [25], “Susceptible”; in the test with Pseudomonas aeruginosa [5], “Resistant”; with Pseudomonas aeruginosa [26], “Susceptible”; in the test on Pseudomonas aeruginosa [27], “Susceptible”. Further, the Activity result is “Susceptible” with Pseudomonas aeruginosa [8]; “Resistant” with Pseudomonas aeruginosa [10]; “Susceptible” in the test on Pseudomonas aeruginosa [20]; “Susceptible” with Pseudomonas aeruginosa [21]; “Susceptible” in the test on Pseudomonas aeruginosa [11]; “Resistant” in the test on Pseudomonas aeruginosa [12]. The Activity entry is on record as “Susceptible” with Pseudomonas aeruginosa [22]; “Susceptible” in the test on Pseudomonas aeruginosa [28]; “Resistant” with Pseudomonas aeruginosa [15]; “Susceptible” in the test with Pseudomonas aeruginosa [17]; “Susceptible” in the test with Pseudomonas aeruginosa [24].
On to `C[C@H]1[C@H](NC(=O)/C(=N\OC(C)(C)C(=O)O)c2csc(N)n2)C(=O)N1S(=O)(=O)O`, for which the Activity result with Pseudomonas aeruginosa [1], with Pseudomonas aeruginosa [2], in the test on Pseudomonas aeruginosa [3], with Pseudomonas aeruginosa [5], in the test with Pseudomonas aeruginosa [29] and with Pseudomonas aeruginosa [6] was “Resistant” in each case. Moreover, the Activity entry with Pseudomonas aeruginosa [7] is “Resistant”; in the test on Pseudomonas aeruginosa [8], “Susceptible”; with Pseudomonas aeruginosa [9] it was “Resistant”; with Pseudomonas aeruginosa [10] it was “Resistant”; in the test with Pseudomonas aeruginosa [30] it was “Resistant”; in the test with Pseudomonas aeruginosa [20] it was “Susceptible”. Besides, the Activity entry in the test with Pseudomonas aeruginosa [12], in the test on Pseudomonas aeruginosa [13], in the test with Pseudomonas aeruginosa [14], in the test on Pseudomonas aeruginosa [15] and in the test on Pseudomonas aeruginosa [16] was “Resistant” each time.
